Test results taken from ChEMBL document CHEMBL1126240, “Structure-activity relationship studies of central nervous system agents. 5. Effect of the hydrocarbon chain on the affinity of 4-substituted 1-(3-chlorophenyl)piperazines for 5-HT1A receptor site” (J Med Chem, 1992).

Columns and labels:
[1] = molecular target: T1, 5-hydroxytryptamine receptor 1A (Rattus norvegicus, UniProt P19327); assay: In vitro ability to displace [3H]8-hydroxy-2-(di-n-propylamino) tetralin binding from 5-hydroxytryptamine 1A receptor site in rat brain hippocampus; format: tissue-based
T1 sequence (P19327 whole entry): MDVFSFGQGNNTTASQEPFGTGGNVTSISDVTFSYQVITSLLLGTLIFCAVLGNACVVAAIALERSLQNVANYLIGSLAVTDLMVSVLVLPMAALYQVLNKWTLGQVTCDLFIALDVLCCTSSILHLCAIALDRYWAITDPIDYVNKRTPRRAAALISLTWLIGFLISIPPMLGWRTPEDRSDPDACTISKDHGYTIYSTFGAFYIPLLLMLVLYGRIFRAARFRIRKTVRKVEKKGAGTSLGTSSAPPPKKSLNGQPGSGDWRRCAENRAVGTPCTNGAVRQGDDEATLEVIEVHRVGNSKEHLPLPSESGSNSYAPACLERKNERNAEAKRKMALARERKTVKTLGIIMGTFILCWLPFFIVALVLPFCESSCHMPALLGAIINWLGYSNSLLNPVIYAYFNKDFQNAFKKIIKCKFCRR

[2] = Compound was evaluated for the Ionization constants at 37 degree Centigrade pKa2; format: physicochemical; details: read-out: pKa2
Procedure, shortened: (§1)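 Potentiometric titration at 37 °C; pKa values fitted to the titration data by nonlinear regression.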

[3] = % ionization at the pH 7.4 at 37 degree Centigrade; format: ADME
Procedure, shortened: (§2)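 Fraction ionized calculated from eq 1 using pKa2 measured by potentiometric titration at 37 °C, for pH 7.4 and 37 °C.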

[4] = Compound was evaluated for the Ionization constants at 37 degree Celsius pKa1; format: physicochemical; details: read-out: pKa1; procedure, shortened: as §1
[5] = molecular target: T2, 5-hydroxytryptamine receptor 1A (Rattus norvegicus) (UniProt P19327); assay: Ability to displace the protonated form of [3H]8-hydroxy-2-(di-n-propylamino)tetralin binding from labeled 5-hydroxytryptamine 1A receptor site in rat brain hippocampus; format: tissue-based
T2 sequence (whole entry): T1 sequence (P19327 whole entry)
Procedure, shortened: (§3)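 Radioligand displacement in rat hippocampal tissue using [³H]-8-OH-DPAT as ligand, following a previously published protocol; affinity given as Ki for the protonated (AH+) species.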

[6] = molecular target: T2, 5-hydroxytryptamine receptor 1A (Rattus norvegicus); details: Hippocampus
[7] = Compound was evaluated for the percentage ionization at the pH 7.4 at 37 degree Centigrade; format: ADME; procedure, shortened: as §2
[8] = molecular target: T2, 5-hydroxytryptamine receptor 1A (Rattus norvegicus); assay: Compound was evaluated for its ability to displace the protonated form of [3H]8-hydroxy-2-(di-n-propylamino)tetralin binding from labeled 5-HT 1A receptor site.; procedure, shortened: as §3

SMILES | Ki [1] [nM] | pKa [2] | Ionization [3] [%] | pKa [4] | KiAH [5] [nM] | KiAH [6] [nM] | Ionization [7] [%] | KiAH [8] [nM]
Clc1cccc(N2CC[N+]3(CCCC3)CC2)c1 | 7220 |  |  |  |  |  |  | 
CN1CCN(c2cccc(Cl)c2)CC1 | 152 | 8.27 | 88.1 | 2.82 | 134 |  |  | 
CC(C)N1CCN(c2cccc(Cl)c2)CC1 | 159 | 7.65 | 64 | 2.37 | 102 |  |  | 
CC1(C)CC(=O)N(CCCCN2CCN(c3ncccn3)CC2)C(=O)C1 [GEPIRONE] |  | 7.64 | 63.5 |  | 20.2 |  |  | 
C=CCN1CCN(c2cccc(Cl)c2)CC1 | 251 | 7.08 | 32.4 | 2.94 | 81.2 |  |  | 
Clc1cccc(N2CCN(Cc3ccccc3)CC2)c1 | 166 | 4.39 | 0.1 |  | 0.166 |  |  | 
CCCCCCN1CCN(c2cccc(Cl)c2)CC1 | 2.67 | 5.49 | 1.2 | 2.57 | 0.032 |  |  | 
CCCC(=O)N1CCN(c2cccc(Cl)c2)CC1 | 49000 |  |  |  |  |  |  | 
CCCCN1CCN(c2cccc(Cl)c2)CC1 | 18.4 | 6.7 | 16.6 | 2.43 | 3.06 |  |  | 
O=C1c2ccccc2S(=O)(=O)N1CCCCN1CCN(c2ncccn2)CC1 [IPSAPIRONE] | 3.4 | 5.25 | 0.7 |  |  | 0.024 |  | 
OCCN1CCN(c2cccc(Cl)c2)CC1 | 202 | 6.92 | 24.9 |  | 50.3 |  |  | 
Clc1cccc(N2CCNCC2)c1 [CHLOROPHENYLPIPERAZINE] | 143 | 8.42 | 91.3 |  | 131 |  |  | 
Clc1cccc(N2CCOCC2)c1 | > 100000 |  |  | 2.33 |  |  |  | 
CC(=O)N1CCN(c2cccc(Cl)c2)CC1 | > 100000 |  |  |  |  |  |  | 
O=C(c1ccccc1)N1CCN(c2cccc(Cl)c2)CC1 | > 100000 |  |  |  |  |  |  | 
CC(C)C(=O)N1CCN(c2cccc(Cl)c2)CC1 | > 100000 |  |  |  |  |  |  | 
CCCN(CCC)C1CCc2cccc(O)c2C1 (stereo unspecified) [8-OH-DPAT] |  | 8.02 |  |  |  |  | 80.6 | 1.16
CCCN1CCN(c2cccc(Cl)c2)CC1 | 122 | 7.07 | 31.9 | 2.39 | 38.9 |  |  | 
CCN1CCN(c2cccc(Cl)c2)CC1 | 220 | 7.89 | 75.5 | 2.48 | 166 |  |  | 
CCC(C)N1CCN(c2cccc(Cl)c2)CC1 (stereo unspecified) | 127 | 6.84 | 21.6 | 2.32 | 27.4 |  |  | 
O=C(Cc1ccccc1)N1CCN(c2cccc(Cl)c2)CC1 | 14800 |  |  |  |  |  |  | 
CCC(=O)N1CCN(c2cccc(Cl)c2)CC1 | 30800 |  |  |  |  |  |  | 
CCCCCN1CCN(c2cccc(Cl)c2)CC1 | 5.54 | 6.13 | 5.1 | 2.46 | 0.282 |  |  | 
